# Data reported in ChEMBL document CHEMBL1140286, “Synthesis, in vitro characterization, and radiolabeling of N,N-dimethyl-2-(2'-amino-4'-substituted-phenylthio)benzylamines: potential candidates as selective serotonin transporter radioligands” (J Med Chem, 2005).
# How the values were obtained:
# Type in all cases: cell-based
# [1] = target: Sodium-dependent noradrenaline transporter (Homo sapiens, UniProt P23975); test: In vitro inhibition of [3H]nisoxetine binding to norepinephrine transporter expressed in human kidney cells
# Chain of Sodium-dependent noradrenaline transporter (P23975 whole entry): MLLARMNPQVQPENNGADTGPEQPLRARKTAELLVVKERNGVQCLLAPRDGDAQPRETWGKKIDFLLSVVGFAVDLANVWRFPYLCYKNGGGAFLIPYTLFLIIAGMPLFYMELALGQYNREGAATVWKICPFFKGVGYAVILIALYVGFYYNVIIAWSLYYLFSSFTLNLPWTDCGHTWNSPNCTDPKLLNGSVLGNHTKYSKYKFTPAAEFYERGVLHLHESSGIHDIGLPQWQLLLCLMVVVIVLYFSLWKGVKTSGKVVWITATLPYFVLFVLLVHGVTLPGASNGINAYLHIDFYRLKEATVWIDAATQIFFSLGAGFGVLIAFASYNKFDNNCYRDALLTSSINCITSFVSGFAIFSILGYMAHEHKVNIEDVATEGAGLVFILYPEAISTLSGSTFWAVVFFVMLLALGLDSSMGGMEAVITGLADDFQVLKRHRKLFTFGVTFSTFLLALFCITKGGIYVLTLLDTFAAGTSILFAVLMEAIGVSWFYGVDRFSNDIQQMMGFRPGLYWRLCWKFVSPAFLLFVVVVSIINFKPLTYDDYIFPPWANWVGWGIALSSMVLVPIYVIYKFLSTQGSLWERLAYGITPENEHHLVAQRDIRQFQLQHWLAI
# Outline: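 HEK-293 membranes stably expressing hNET (30-70 µg protein) incubated 4 h at 4 °C with [3H]nisoxetine in 53 mM Tris, 320 mM NaCl, 5.3 mM KCl, pH 7.4. Competitor dissolved in 1:1 ethanol/5 mM HCl, 12 concentrations from 10^-13 to 10^-5 M, triplicate. Cold-buffer termination, vacuum filtration on GF/B; Ki calculated from competition curves.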
# [2] = target: Sodium-dependent dopamine transporter (Homo sapiens, UniProt Q01959); test: In vitro inhibition of [3H]WIN-35428 binding to human dopamine transporter expressed in canine kidney cells
# Chain of Sodium-dependent dopamine transporter (Q01959 whole entry): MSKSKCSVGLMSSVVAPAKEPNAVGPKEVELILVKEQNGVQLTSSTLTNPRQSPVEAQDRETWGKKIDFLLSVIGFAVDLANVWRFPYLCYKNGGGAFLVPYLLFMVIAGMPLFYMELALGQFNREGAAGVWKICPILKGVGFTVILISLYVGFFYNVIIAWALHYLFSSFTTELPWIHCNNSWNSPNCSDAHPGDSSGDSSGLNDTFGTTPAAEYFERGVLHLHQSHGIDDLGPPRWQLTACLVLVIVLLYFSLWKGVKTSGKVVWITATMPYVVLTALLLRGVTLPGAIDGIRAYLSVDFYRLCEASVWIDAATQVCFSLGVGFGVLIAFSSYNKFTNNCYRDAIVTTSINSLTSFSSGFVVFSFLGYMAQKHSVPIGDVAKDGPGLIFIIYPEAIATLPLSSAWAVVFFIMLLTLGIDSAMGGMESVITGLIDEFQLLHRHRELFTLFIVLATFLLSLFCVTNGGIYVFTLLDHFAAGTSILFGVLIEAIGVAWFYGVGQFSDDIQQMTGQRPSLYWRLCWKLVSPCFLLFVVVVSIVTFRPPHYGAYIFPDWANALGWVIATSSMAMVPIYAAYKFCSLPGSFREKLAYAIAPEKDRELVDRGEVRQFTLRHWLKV
# Outline: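 Membranes from MDCK cells stably expressing hDAT, grown to confluency in DMEM with 10% FBS and Geneticin, harvested in PBS/0.53 mM EDTA, homogenized, pelleted at 43 000g. Membranes (30-70 µg protein) incubated 1 h at room temperature in 42 mM sodium phosphate, 320 mM sucrose, pH 7.4, with 2.0 nM [3H]WIN 35,428; competitor 10^-13 to 10^-5 M, 12 concentrations, triplicate; GF/B filtration; Ki.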
# [3] = target: Sodium-dependent serotonin transporter (Homo sapiens, UniProt P31645); test: In vitro inhibition of [3H]citalopram binding to human serotonin transporter expressed in human HEK293 cells
# Chain of Sodium-dependent serotonin transporter (P31645 whole entry): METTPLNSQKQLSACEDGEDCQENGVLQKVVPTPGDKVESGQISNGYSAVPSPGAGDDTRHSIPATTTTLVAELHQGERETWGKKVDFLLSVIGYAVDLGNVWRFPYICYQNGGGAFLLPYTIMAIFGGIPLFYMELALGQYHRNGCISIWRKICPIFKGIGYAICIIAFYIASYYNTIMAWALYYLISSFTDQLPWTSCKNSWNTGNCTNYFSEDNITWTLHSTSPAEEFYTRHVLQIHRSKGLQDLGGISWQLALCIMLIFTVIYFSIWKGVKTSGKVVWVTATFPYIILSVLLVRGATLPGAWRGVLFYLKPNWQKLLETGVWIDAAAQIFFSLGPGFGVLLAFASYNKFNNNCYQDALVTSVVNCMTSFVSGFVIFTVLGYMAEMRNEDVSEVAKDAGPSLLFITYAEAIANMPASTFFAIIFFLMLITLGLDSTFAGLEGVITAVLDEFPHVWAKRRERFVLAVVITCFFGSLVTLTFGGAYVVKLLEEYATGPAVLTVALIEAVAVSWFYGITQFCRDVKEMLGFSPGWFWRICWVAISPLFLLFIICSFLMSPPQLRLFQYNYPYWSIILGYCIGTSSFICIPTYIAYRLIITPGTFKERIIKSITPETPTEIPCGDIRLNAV
# Outline: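 Membranes from HEK-293 cells stably expressing hSERT, grown in DMEM with 10% FBS and Geneticin. 30-70 µg membrane protein incubated 2 h at room temperature with [3H]citalopram in 53 mM Tris, 126 mM NaCl, 5.3 mM KCl, pH 7.9. Competitor at 12 concentrations, 10^-13 to 10^-5 M, in triplicate. Filtration through PEI-soaked GF/B filters; Ki from competition curves, at least two separate assays.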
Structure (SMILES),Ki [1] [nM],Ki [2] [nM],Ki [3] [nM]
CCc1ccc(Sc2ccccc2CNC)c(N)c1,445,> 1000,2.04
CN(C)Cc1ccccc1Sc1ccc(CCCO)cc1N,108,> 5000,92.3
CN(C)Cc1ccccc1Sc1ccc(CO)cc1N,303,> 1000,0.57
CNCc1ccccc1Sc1ccc(CO)cc1N,484,> 1000,15.1
C=Cc1ccc(Sc2ccccc2CN(C)C)c(N)c1,269,962,1.12
CN(C)Cc1ccccc1Sc1ccc(CCO)cc1N,194,> 1000,50.6
CN(C)Cc1ccccc1Sc1ccccc1N,4.95,279,1.59
CCc1ccc(Sc2ccccc2CN(C)C)c(N)c1,370,> 2000,0.49
CN(C)Cc1ccccc1Sc1ccc(I)cc1N,–,–,0.013
CNC(=O)c1ccccc1Sc1ccccc1[N+](=O)[O-],37.5,969,83.4
CN(C)Cc1ccccc1Sc1ccc(CCCF)cc1N,219,> 5000,8.55
CN(C)Cc1ccccc1Sc1ccc(CCF)cc1N,> 5000,> 5000,8.5
Cc1ccc(Sc2ccccc2CN(C)C)c(N)c1,61,532,0.25
CNC(=O)c1ccccc1Sc1ccc(C)cc1[N+](=O)[O-],191,698,1.94
